Source: ChEMBL document CHEMBL1212799 (2010)
≈ marks a conversion by molar mass, not a printed value.

Tests used:
Klebsiella pneumoniae [1] = test: Antibacterial activity against Klebsiella pneumoniae isolate 354 in vitro pharmacodynamic model; format: functional
Procedure, shortened: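 Inoculum 10^6 CFU/ml; dosing began 0.5 h after inoculation. Two treated models plus one untreated control per isolate; blood-agar counts; change in log10 CFU/ml over 24 h (detection limit 10^1); drug levels checked by HPLC.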

Klebsiella pneumoniae [2] = test: Antibacterial activity against Klebsiella pneumoniae isolate 375 in vitro pharmacodynamic model; format: functional
Procedure, shortened: (§1)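 Simulated peak 38.4 µg/ml, trough 3.04 µg/ml. CAMHB at 37°C, 10^6 CFU/ml from overnight culture, drug started at 0.5 h. Two treated models plus one growth control. Change in log10 CFU/ml over 24 h on blood agar. Detection limit 10^1 CFU/ml.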

Pseudomonas aeruginosa [3] = test: Antibacterial activity against Pseudomonas aeruginosa isolate 1030 in vitro pharmacodynamic model; format: functional; procedure, shortened: as §1
Pseudomonas aeruginosa [4] = test: Antibacterial activity against Pseudomonas aeruginosa isolate 1038 in vitro pharmacodynamic model; format: functional; procedure, shortened: as §1
Pseudomonas aeruginosa [5] = test: Antibacterial activity against Pseudomonas aeruginosa isolate 1177 in vitro pharmacodynamic model; format: functional; procedure, shortened: as §1
Klebsiella pneumoniae [6] = test: fT>MIC in Klebsiella pneumoniae isolate 353 at 2 gram for every 8 hrs administered as 3 hrs infusion over 24 hrs in in vitro pharmcodynamic model; format: functional, isoalte 353
Procedure, shortened: (§2)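 Samples assayed by HPLC (linear 0.25–40 µg/ml). Time free drug stayed above the modal triplicate broth-microdilution MIC (CLSI) calculated for each 8-h interval.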

Klebsiella pneumoniae [7] = test: fT>MIC in Klebsiella pneumoniae isolate 357 at 2 gram for every 8 hrs administered as 3 hrs infusion over 24 hrs in in vitro pharmcodynamic model; format: functional; procedure, shortened: as §2
Klebsiella pneumoniae [8] = test: fT>MIC in Klebsiella pneumoniae isolate 360 at 2 gram for every 8 hrs administered as 3 hrs infusion over 24 hrs in in vitro pharmcodynamic model; format: functional; procedure, shortened: as §2
Klebsiella pneumoniae [9] = test: fT>MIC in Klebsiella pneumoniae isolate 334 at 2 gram for every 8 hrs administered as 3 hrs infusion over 24 hrs in in vitro pharmcodynamic model; format: functional; procedure, shortened: as §2
Pseudomonas aeruginosa [10] = test: fT>MIC in Pseudomonas aeruginosa isolate 1030 at 2 gram for every 8 hrs administered as 3 hrs infusion over 24 hrs in in vitro pharmcodynamic model; format: functional
Pseudomonas aeruginosa [11] = test: fT>MIC in Pseudomonas aeruginosa isolate 1177 at 2 gram for every 8 hrs administered as 3 hrs infusion over 24 hrs in in vitro pharmcodynamic model; format: functional
Pseudomonas aeruginosa [12] = test: fT>MIC in Pseudomonas aeruginosa isolate 988 at 2 gram for every 8 hrs administered as 3 hrs infusion over 24 hrs in in vitro pharmcodynamic model; format: functional
Klebsiella pneumoniae [13] = test: fT>MIC in Klebsiella pneumoniae isolate 377 at 2 gram for every 8 hrs administered as 3 hrs infusion measured over 0-8 hrs in in vitro pharmcodynamic model; format: functional
Klebsiella pneumoniae [14] = test: fT>MIC in Klebsiella pneumoniae isolate 328A at 2 gram for every 8 hrs administered as 3 hrs infusion measured over 0-8 hrs in in vitro pharmcodynamic model; format: functional; procedure, shortened: as §2
Klebsiella pneumoniae [15] = test: fT>MIC in Klebsiella pneumoniae isolate 357 at 2 gram for every 8 hrs administered as 3 hrs infusion measured over 0-8 hrs in in vitro pharmcodynamic model; format: functional; procedure, shortened: as §2
Klebsiella pneumoniae [16] = test: fT>MIC in Klebsiella pneumoniae isolate 334 at 2 gram for every 8 hrs administered as 3 hrs infusion measured over 0-8 hrs in in vitro pharmcodynamic model; format: functional; procedure, shortened: as §2
Pseudomonas aeruginosa [17] = test: fT>MIC in Pseudomonas aeruginosa isolate 1038 at 2 gram for every 8 hrs administered as 3 hrs infusion measured over 0-8 hrs in in vitro pharmcodynamic model; format: functional
Pseudomonas aeruginosa [18] = test: fT>MIC in Pseudomonas aeruginosa isolate 762 at 2 gram for every 8 hrs administered as 3 hrs infusion measured over 0-8 hrs in in vitro pharmcodynamic model; format: functional
Pseudomonas aeruginosa [19] = test: fT>MIC in Pseudomonas aeruginosa isolate 988 at 2 gram for every 8 hrs administered as 3 hrs infusion measured over 0-8 hrs in in vitro pharmcodynamic model; format: functional
Klebsiella pneumoniae [20] = test: fT>MIC in Klebsiella pneumoniae isolate 351 at 2 gram for every 8 hrs administered as 3 hrs infusion measured over 8-16 hrs in in vitro pharmcodynamic model; format: functional; procedure, shortened: as §2
Klebsiella pneumoniae [21] = test: fT>MIC in Klebsiella pneumoniae isolate 354 at 2 gram for every 8 hrs administered as 3 hrs infusion measured over 8-16 hrs in in vitro pharmcodynamic model; format: functional; procedure, shortened: as §2
Klebsiella pneumoniae [22] = test: fT>MIC in Klebsiella pneumoniae isolate 357 at 2 gram for every 8 hrs administered as 3 hrs infusion measured over 8-16 hrs in in vitro pharmcodynamic model; format: functional; procedure, shortened: as §2
Klebsiella pneumoniae [23] = test: fT>MIC in Klebsiella pneumoniae isolate 334 at 2 gram for every 8 hrs administered as 3 hrs infusion measured over 8-16 hrs in in vitro pharmcodynamic model; format: functional; procedure, shortened: as §2
Klebsiella pneumoniae [24] = test: fT>MIC in Klebsiella pneumoniae isolate 361 at 2 gram for every 8 hrs administered as 3 hrs infusion measured over 8-16 hrs in in vitro pharmcodynamic model; format: functional; procedure, shortened: as §2
Pseudomonas aeruginosa [25] = test: fT>MIC in Pseudomonas aeruginosa isolate 1030 at 2 gram for every 8 hrs administered as 3 hrs infusion measured over 8-16 hrs in in vitro pharmcodynamic model; format: functional
Pseudomonas aeruginosa [26] = test: fT>MIC in Pseudomonas aeruginosa isolate 896 at 2 gram for every 8 hrs administered as 3 hrs infusion measured over 8-16 hrs in in vitro pharmcodynamic model; format: functional
Klebsiella pneumoniae [27] = test: fT>MIC in Klebsiella pneumoniae isolate 328A at 2 gram for every 8 hrs administered as 3 hrs infusion measured over 16-24 hrs in in vitro pharmcodynamic model; format: functional; procedure, shortened: as §2
Klebsiella pneumoniae [28] = test: fT>MIC in Klebsiella pneumoniae isolate 354 at 2 gram for every 8 hrs administered as 3 hrs infusion measured over 16-24 hrs in in vitro pharmcodynamic model; format: functional; procedure, shortened: as §2
Klebsiella pneumoniae [29] = test: fT>MIC in Klebsiella pneumoniae isolate 360 at 2 gram for every 8 hrs administered as 3 hrs infusion measured over 16-24 hrs in in vitro pharmcodynamic model; format: functional; procedure, shortened: as §2
Klebsiella pneumoniae [30] = test: fT>MIC in Klebsiella pneumoniae isolate 368 at 2 gram for every 8 hrs administered as 3 hrs infusion measured over 16-24 hrs in in vitro pharmcodynamic model; format: functional
Klebsiella pneumoniae [31] = test: fT>MIC in Klebsiella pneumoniae isolate 375 at 2 gram for every 8 hrs administered as 3 hrs infusion measured over 16-24 hrs in in vitro pharmcodynamic model; format: functional
Pseudomonas aeruginosa [32] = test: fT>MIC in Pseudomonas aeruginosa isolate 1177 at 2 gram for every 8 hrs administered as 3 hrs infusion measured over 16-24 hrs in in vitro pharmcodynamic model; format: functional
Klebsiella pneumoniae [33] = test: Antibacterial activity against Klebsiella pneumoniae isolate 357 assessed as reduction of bacterial count at 16 ug/ml within 6 hrs in vitro pharmacodynamic model; format: functional
Klebsiella pneumoniae [34] = test: Antibacterial activity against Klebsiella pneumoniae isolate 353 assessed as reduction of bacterial count at 16 ug/ml within 6 hrs in vitro pharmacodynamic model; format: functional, isoalte 353
Klebsiella pneumoniae [35] = test: Antibacterial activity against Klebsiella pneumoniae isolate 328A assessed as reduction of bacterial count at 8 ug/ml within 6 hrs in vitro pharmacodynamic model; format: functional
Klebsiella pneumoniae [36] = test: Antibacterial activity against Klebsiella pneumoniae isolate 361 assessed as reduction of bacterial count at 64 ug/ml within 6 hrs in vitro pharmacodynamic model; format: functional
Pseudomonas aeruginosa [37] = test: Antibacterial activity against Pseudomonas aeruginosa isolate 1038 assessed as reduction of bacterial count at 8 ug/ml within 6 hrs in vitro pharmacodynamic model; format: functional
Pseudomonas aeruginosa [38] = test: Antibacterial activity against Pseudomonas aeruginosa isolate 1177 assessed as reduction of bacterial count at 8 ug/ml within 6 hrs in vitro pharmacodynamic model; format: functional
Klebsiella pneumoniae [39] = test: fT>MIC in Klebsiella pneumoniae isolate 360 at 2 gram for every 8 hrs administered as 3 hrs infusion measured over 0-8 hrs in in vitro pharmcodynamic model; format: functional; procedure, shortened: as §2

`C[C@@H](O)[C@H]1C(=O)N2C(C(=O)O)=C(S[C@@H]3CN[C@H](C(=O)N(C)C)C3)[C@H](C)[C@H]12` [MEROPENEM] gave an MIC (Klebsiella pneumoniae [1]) of 8 µg/mL (≈ 20.9 µM), an MIC (Klebsiella pneumoniae [2]) of 32 µg/mL (≈ 83.4 µM) and an MIC (Pseudomonas aeruginosa [3]) of 8 µg/mL (≈ 20.9 µM). For the same molecule, the MIC (Pseudomonas aeruginosa [4]) was 8 µg/mL (≈ 20.9 µM), the MIC (Pseudomonas aeruginosa [5]) was 8 µg/mL (≈ 20.9 µM) and the “fT>MIC” value (Klebsiella pneumoniae [6]) was 47%. For the same molecule, the “fT>MIC” value (Klebsiella pneumoniae [7]) was 47%, the “fT>MIC” value (Klebsiella pneumoniae [8]) was 47% and the “fT>MIC” value (Klebsiella pneumoniae [9]) was 16%. The “fT>MIC” value (Pseudomonas aeruginosa [10]) was 69%, the “fT>MIC” value (Pseudomonas aeruginosa [11]) was 69% and the “fT>MIC” value (Pseudomonas aeruginosa [12]) was 47%. For the same molecule, the “fT>MIC” value (Klebsiella pneumoniae [13]) was 100%, the “fT>MIC” value (Klebsiella pneumoniae [14]) was 69% and the “fT>MIC” value (Klebsiella pneumoniae [15]) was 12%. The “fT>MIC” value (Klebsiella pneumoniae [16]) was 0%, the “fT>MIC” value (Pseudomonas aeruginosa [17]) was 94% and the “fT>MIC” value (Pseudomonas aeruginosa [18]) was 50%. The “fT>MIC” value (Pseudomonas aeruginosa [19]) was 47%, the “fT>MIC” value (Klebsiella pneumoniae [20]) was 62% and the “fT>MIC” value (Klebsiella pneumoniae [21]) was 56%. The “fT>MIC” value (Klebsiella pneumoniae [22]) was 0%, the “fT>MIC” value (Klebsiella pneumoniae [23]) was 0% and the “fT>MIC” value (Klebsiella pneumoniae [24]) was 0%. The “fT>MIC” value (Pseudomonas aeruginosa [25]) was 78%, the “fT>MIC” value (Pseudomonas aeruginosa [26]) was 63% and the “fT>MIC” value (Klebsiella pneumoniae [27]) was 78%. The “fT>MIC” value (Klebsiella pneumoniae [28]) was 3%, the “fT>MIC” value (Klebsiella pneumoniae [29]) was 0% and the “fT>MIC” value (Klebsiella pneumoniae [30]) was 0%. For the same molecule, the “fT>MIC” value (Klebsiella pneumoniae [31]) was 0%, the “fT>MIC” value (Pseudomonas aeruginosa [32]) was 78% and the log10cfu (Klebsiella pneumoniae [33]) was over 3. The log10cfu (Klebsiella pneumoniae [34]) was over 3, the log10cfu (Klebsiella pneumoniae [35]) was over 3 and the log10cfu (Klebsiella pneumoniae [36]) was over 3. For the same molecule, the log10cfu (Pseudomonas aeruginosa [37]) was “>=3”, the log10cfu (Pseudomonas aeruginosa [38]) was “>=3” and the “fT>MIC” value (Klebsiella pneumoniae [39]) was 0%.
